# Experimental data taken from PubChem BioAssay.
# Active and inactive are the calls of the source.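 How the source made its calls, unless noted: active means Her2 level under about 52% in both replicate screens, with viability over 70% of control (limit read from the data); inconclusive means Her2 under the limit in one screen only, or viability under 70%; inactive means Her2 level above the set limit.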
# Tests used:
# [1] = reducers of endogenous Her2 protein level, primary screen, SKBR3 breast tumor cells, AlphaScreen, ATP viability (AID 461); settings: 18-24 h, measured here: SKBR3 viability, ATP luminescence, at 10 µM;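 on Her2 level: lower value means less Her2 protein in the cells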;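 on viability: percent of carrier control wells set as 100% viability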
# [2] = biological target: Receptor tyrosine-protein kinase erbB-2 (Homo sapiens) (UniProt P04626); experiment: as above; settings: 18-24 h, at 10 µM, stronger effect = lower value
# [3] = SK-BR-3 cell growth inhibitors, pilot screen, 24 h, human (AID 572;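 active means viability at or below 10% of carrier control in both of two separate runs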;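 further: compound exposure lasted between 18 and 24 h rather than exactly 24 h; 100% = carrier-treated control wells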); settings: SK-BR-3 viability, CellTiter-Glo luminescence, at 10 µM, stronger effect = lower value
# [4] = HUVEC growth inhibition – cell-based, human, primary screen (AID 575;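 active means viability at or below 30% in both replicate assays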;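 further: 100% = median of untreated cell wells with 0.1% DMSO on each plate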); settings: HUVEC proliferation, CellTiter-Glo luminescence, 72 h; at 10 µM; stronger effect = lower value
# How it was run: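 material = primary HUVEC, no more than 12 passages | input = 1250 cells per well | controls = vehicle and MePR control wells | measured by = CTG luminescence | times = 72 h compound incubation | format = collagen-coated 384-well format | read-out = % viability vs DMSO wells | doses = single 10 µM dose, 0.1% DMSO, from 5x medium stock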
# [5] = growth inhibitors of H69AR lung tumor, primary screen, human, duplicate replicates (AID 580;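 active means viability at or under a set limit in both replicates, limit being median viability minus 3 SD, cut at about 48% in these data, passing the limit was not always enough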;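 further: 100% = mean luminescence of untreated wells and 0% = no signal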); settings: H69AR lung tumor cells viability, ATP luminescence, 72 h; at 10 µM; stronger effect = lower value
# [6] = reversal of MRP1-mediated doxorubicin resistance, pilot screen, H69AR cells, doxorubicin co-treatment (AID 601;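 active means viability loss from added drug above about 55%, and viability with drug at most 40%, in both replicates, limit read from the data, passing the limit was not always enough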); settings: CellTiter-Glo, 72 h, at 10 µM; for differential viability (reversal): stronger effect = higher value
# [7] = 384-well plate pilot, post-Golgi transport modulator project, inhibition of yeast transport mutant growth (AID 636; in the data active means inhibition above about 31%); settings: absorbance 615 nm, about 18 h, stronger effect = higher value
# [8] = growth suppression of yeast trafficking mutant, preliminary HTS, modulators of trafficking downstream of Golgi apparatus project, 1536-format plate, OD 615 nm (AID 637; in the data active means inhibition above about 30%); settings: yeast transport mutant growth, absorbance 615 nm, 18 h; stronger effect = higher value
# [9] = H69AR cells + 2 uM doxorubicin, measured here: viability with 2 uM doxorubicin, stronger effect = lower value
# [10] = H69AR cells, compound alone cytotoxicity
# Receptor tyrosine-protein kinase erbB-2 (Homo sapiens), sequence (P04626 whole entry, looked up): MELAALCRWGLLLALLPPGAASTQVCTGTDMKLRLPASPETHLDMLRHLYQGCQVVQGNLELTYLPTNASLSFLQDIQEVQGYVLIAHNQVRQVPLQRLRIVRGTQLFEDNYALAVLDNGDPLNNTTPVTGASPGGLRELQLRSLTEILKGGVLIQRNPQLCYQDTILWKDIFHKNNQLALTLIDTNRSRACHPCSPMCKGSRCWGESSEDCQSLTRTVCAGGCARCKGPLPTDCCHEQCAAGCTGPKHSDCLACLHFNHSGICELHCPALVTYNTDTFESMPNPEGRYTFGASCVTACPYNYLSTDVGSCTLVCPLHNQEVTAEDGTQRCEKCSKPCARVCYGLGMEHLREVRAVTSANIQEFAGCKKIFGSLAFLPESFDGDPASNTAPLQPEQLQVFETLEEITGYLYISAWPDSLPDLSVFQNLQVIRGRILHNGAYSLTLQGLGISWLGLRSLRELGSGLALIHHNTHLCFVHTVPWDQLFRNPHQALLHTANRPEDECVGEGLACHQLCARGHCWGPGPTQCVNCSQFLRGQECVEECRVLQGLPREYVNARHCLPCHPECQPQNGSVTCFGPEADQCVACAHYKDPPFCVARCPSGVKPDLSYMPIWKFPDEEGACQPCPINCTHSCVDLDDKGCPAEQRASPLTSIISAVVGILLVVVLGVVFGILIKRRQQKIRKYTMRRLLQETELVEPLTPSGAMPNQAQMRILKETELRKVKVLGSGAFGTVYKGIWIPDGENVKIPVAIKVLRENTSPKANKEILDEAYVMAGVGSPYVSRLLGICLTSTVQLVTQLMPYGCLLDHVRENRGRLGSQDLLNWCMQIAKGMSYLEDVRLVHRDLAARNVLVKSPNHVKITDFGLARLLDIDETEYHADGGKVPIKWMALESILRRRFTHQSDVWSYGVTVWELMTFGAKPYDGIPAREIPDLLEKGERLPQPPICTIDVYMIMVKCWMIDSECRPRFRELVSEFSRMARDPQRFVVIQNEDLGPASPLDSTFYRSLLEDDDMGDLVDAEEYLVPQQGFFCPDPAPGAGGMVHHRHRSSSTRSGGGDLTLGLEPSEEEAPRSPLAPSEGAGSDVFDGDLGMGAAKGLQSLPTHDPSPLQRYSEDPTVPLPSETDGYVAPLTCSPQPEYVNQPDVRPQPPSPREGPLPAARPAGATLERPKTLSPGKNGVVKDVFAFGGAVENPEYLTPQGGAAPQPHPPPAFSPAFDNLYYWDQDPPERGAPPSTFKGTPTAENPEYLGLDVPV
Compound,viability [1] [%],Her2 level [2],viability [3],viability [4],viability [5],differential viability (reversal) ([6]; H69AR cells + 2 uM doxorubicin),"viability [6, 9] [%]","viability [6, 10] [%]",inhibition [7],inhibition [8]
CCn1cc(C(=O)N2CCN(C(=O)c3ccco3)CC2)c2cc(OC)c(OC)cc2c1=O,95,84% (inactive),95% (inactive),91.3% (inactive),98.1% (inactive),0.175% (inactive),97.9,98.1,-4.61% (inactive),-2.36% (inactive)
CN(C)c1cccc(C(=O)OCC(=O)NCc2ccco2)c1,102,86.5% (inactive),102% (inactive),87% (inactive),86.2% (inactive),7.69% (inactive),78.6,86.2,-4.81% (inactive),-2.22% (inactive)
Cc1sc2nc(SCC(=O)NCc3ccco3)n(CCc3ccccc3)c(=O)c2c1C,102,86.5% (inactive),102% (inactive),58.3% (inactive),40% (active),-14.2% (inactive),54.2,40,-6.27% (inactive),0.82% (inactive)
COc1ccc(-n2cnnc2SCCC#N)cc1,106,96.5% (inactive),106% (inactive),88.3% (inactive),106% (inactive),16.2% (inactive),89.5,106,-3.33% (inactive),3.71% (inactive)
COc1ccc(C(=O)CN2C(=O)NC3(CCCc4ccccc43)C2=O)cc1OC (stereo not given),98,84.5% (inactive),98% (inactive),95.6% (inactive),88.6% (inactive),10.9% (inactive),77.7,88.6,-1.87% (inactive),2.42% (inactive)
COC(=O)c1ccnc(/C=N/O)c1,95,76% (inactive),95% (inactive),99.8% (inactive),88.1% (inactive),7.13% (inactive),81,88.1,-3.92% (inactive),2.7% (inactive)
CCOC(=O)c1ccc(NC(=O)CSc2nnc(COc3ccccc3)n2C)cc1,110,113% (inactive),110% (inactive),85.3% (inactive),107% (inactive),8.77% (inactive),98.1,107,-1.3% (inactive),-9.67% (inactive)
c1cncc(-c2nc3c4ccccc4nc(N4CCC(N5CCCCC5)CC4)n3n2)c1,93.5,79.5% (inactive),93.5% (inactive),80.1% (inactive),84.1% (inactive),2.83% (inactive),81.2,84.1,-9.73% (inactive),-0.48% (inactive)
COc1ccc(-c2cn3cc(C)ccc3n2)cc1OC,108,88% (inactive),108% (inactive),91.5% (inactive),63.7% (inactive),0.63% (inactive),63.1,63.7,-5.26% (inactive),-1.64% (inactive)
CCn1c(CSc2nnc(-c3cccnc3)n2-c2ccccc2C)nc2cc(C(=O)O)ccc21,95.5,109% (inactive),95.5% (inactive),94% (inactive),99.1% (inactive),11.4% (inactive),87.8,99.1,-3.56% (inactive),-7.3% (inactive)
Cc1cc(C)cc(NC(=O)c2nnn(Cc3cc(C)ccc3C)c2N)c1,111,92% (inactive),111% (inactive),71.3% (inactive),88.1% (inactive),-2.83% (inactive),90.9,88.1,-0.8% (inactive),-1.33% (inactive)
COC(=O)c1oc2ccc(OC)cc2c1N,107,88% (inactive),107% (inactive),82.4% (inactive),100% (inactive),13.9% (inactive),86.2,100,-2.53% (inactive),-4.84% (inactive)
CCN(CC)S(=O)(=O)c1ccc(C(=O)N2CCN=C2SCc2cccnc2)cc1,82.5,95.5% (inactive),82.5% (inactive),79.7% (inactive),84.5% (inactive),-3.98% (inactive),88.5,84.5,-3.38% (inactive),-3.02% (inactive)
Cc1cc2ccccc2n1CCNC(=O)c1ccc(S(=O)(=O)N2CCOCC2)cc1,95.5,90% (inactive),95.5% (inactive),85% (inactive),93% (inactive),-4.87% (inactive),97.8,93,-7.57% (inactive),1.75% (inactive)
CCCCC(=O)Nc1c(O)c2ccccc2[nH]c1=O,95.5,107% (inactive),95.5% (inactive),108% (inactive),98.3% (inactive),-2.29% (inactive),101,98.3,-6.93% (inactive),-8.69% (inactive)
CCOC(=O)c1cccc(NC(=O)CSc2nc3cccnc3n2C)c1,86.5,94.5% (inactive),86.5% (inactive),71.4% (inactive),93.2% (inactive),-1.5% (inactive),94.7,93.2,-5.14% (inactive),1.8% (inactive)

Compound,viability [1] [%],Her2 level [2],viability [3],viability [4],viability [5],differential viability (reversal) ([6]; H69AR cells + 2 uM doxorubicin),"viability [6, 9] [%]","viability [6, 10] [%]",inhibition [7],inhibition [8]
COc1ccc(N2CCN(C(=O)CCNS(=O)(=O)c3ccc(Br)s3)CC2)cc1,64,91.5% (inactive),64% (inactive),80.1% (inactive),88.7% (inactive),-3.66% (inactive),92.3,88.7,-4.55% (inactive),6.72% (inactive)
CCOc1ccc(C2C(C(=O)OC)=CN(CCOC)C=C2C(=O)OC)cc1,106,109% (inactive),106% (inactive),90% (inactive),97.3% (inactive),-1.94% (inactive),99.2,97.3,0.64% (inactive),-1.33% (inactive)
COc1ccccc1-c1nnc(SCC(=O)N2CC(C)CC(C)C2)o1 (stereo not given),80.5,81.5% (inactive),80.5% (inactive),77.4% (inactive),78.1% (inactive),-5.03% (inactive),83.2,78.1,-5% (inactive),-5% (inactive)
Cc1c(NS(=O)(=O)c2ccc3c(c2)n(C)c(=O)n3C)c(=O)n(-c2ccccc2)n1C,113,93% (inactive),113% (inactive),87.3% (inactive),94.2% (inactive),3.4% (inactive),90.8,94.2,-4.67% (inactive),-0.98% (inactive)
CCCC(=O)Nc1ccc(OCC(=O)OC)cc1,99.5,78.5% (inactive),99.5% (inactive),89.9% (inactive),98.9% (inactive),5.34% (inactive),93.6,98.9,-3.95% (inactive),0.79% (inactive)
Cc1ccc(S(=O)(=O)CC2CSc3nnc(C)c(=O)n32)cc1 (stereo not given),136,112% (inactive),136% (inactive),125% (inactive),88% (inactive),2.67% (inactive),85.4,88,-5.26% (inactive),1.17% (inactive)
Cc1nc2c(c(=O)n1CC1CCCO1)c1nc3ccccc3nc1n2CC(C)C (stereo not given),96.5,89.5% (inactive),96.5% (inactive),104% (inactive),84.2% (inactive),-9.93% (inactive),94.1,84.2,2.63% (inactive),0.81% (inactive)
CCCc1cc(Nc2cccc(OC)c2)n2ncnc2n1,83,129% (inactive),83% (inactive),94.6% (inactive),81.2% (inactive),-0.635% (inactive),81.8,81.2,-4.1% (inactive),-5% (inactive)
CC1CN(c2nc3ccccc3nc2C(C#N)C(=O)OC2CCCCC2)CC(C)O1 (stereo not given),94,97% (inactive),94% (inactive),78.7% (inactive),96.1% (inactive),12.6% (inactive),83.5,96.1,-5.07% (inactive),2.54% (inactive)
CCCC(=O)Nc1ccc(NC(=O)c2ccccc2OC)cn1,94.5,101% (inactive),94.5% (inactive),100% (inactive),92.9% (inactive),5.96% (inactive),86.9,92.9,-1.17% (inactive),-4.43% (inactive)
O=C(O)CSc1ccc2ccccc2n1,95.5,81% (inactive),95.5% (inactive),106% (inactive),90% (inactive),9.33% (inactive),80.7,90,-7.47% (inactive),5.48% (inactive)
COCCCn1c(SCC(=O)N2CCc3ccccc32)nnc1-c1ccoc1C,108,80% (inactive),108% (inactive),93.8% (inactive),98.4% (inactive),2.4% (inactive),96,98.4,-4.67% (inactive),0.65% (inactive)
COc1ccccc1N1CCN(C(=O)c2ccc3nc(-c4ccco4)c(-c4ccco4)nc3c2)CC1,103,79.5% (inactive),103% (inactive),48.5% (inactive),69.6% (inactive),-8.06% (inactive),77.6,69.6,-4.67% (inactive),-4.1% (inactive)
O=c1[nH]c2cc3c(cc2cc1C(c1nnnn1Cc1ccccc1)N1CCCc2ccccc21)OCO3 (stereo not given),98.5,95.5% (inactive),98.5% (inactive),79.3% (inactive),61.6% (inactive),-0.235% (inactive),61.8,61.6,-3.73% (inactive),4.43% (inactive)
COc1cccc(C2CC(c3ccccc3)n3ncnc3N2)c1 (stereo not given),87,112% (inactive),87% (inactive),93.5% (inactive),90.2% (inactive),10.2% (inactive),80,90.2,2.82% (inactive),3.67% (inactive)
